Reference: ChEMBL document CHEMBL5346886 (Eur J Med Chem, 2023)
Active and inactive are the calls of the source. No cut-off for these calls is given here.

Legend:
[1] = tested on: Murine hepatitis virus; assay: Antiviral activity against murine hepatitis virus-A59 infected in BALB/c mouse model of acute liver injury assessed as reduction in plasma AST level at 10 to 200 mg/kg, po administered once daily one hour post infection and measured after 3 days; format: functional, organism-based; conditions: dose 10-200 mg/kg, time 3.0 day
How it was run: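 Male BALB/c mice were infected intranasally with MHV-A59 (30 μL, TCID50 = 10−7.125/100 μL) and dosed orally once daily from 1 hpi for four days in 15% Cremophor EL/82.5% PBS/2.5% DMSO. At 3 dpi, blood from 4 euthanized mice per group was left to clot at room temperature and centrifuged. Serum ALT and AST were measured on a clinical chemistry analyzer.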

[2] = tested on: Murine hepatitis virus; assay: Antiviral activity against murine hepatitis virus-A59 infected in BALB/c mouse assessed as reduction in IFN-gamma production in liver at 10 to 100 mg/kg, po administered once daily one hour post infection and measured after 3 days by ELISA analysis; format: functional, organism-based; conditions: dose 10-100 mg/kg, time 3.0 day
How it was run: (§1)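 MHV-A59 was inoculated intranasally into male BALB/c mice (30 μL, TCID50 = 10−7.125/100 μL), with oral dosing once daily from 1 hpi for four days. At 3 dpi, 0.1 g lung or liver from 4 mice per group was homogenized in 0.9 mL water at 4 °C and centrifuged. Supernatant IFN-β was read by ELISA; TNF-α, IFN-γ, IL-1β, IL-6 and CXCL10 by multi-analyte kit, with OD 450 nm against standards.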

[3] = tested on: Murine hepatitis virus; assay: Antiviral activity against murine hepatitis virus-A59 infected in BALB/c mouse assessed as remission of hemorrhage in liver at 200 mg/kg, po administered once daily one hour post infection and measured after 3 days by H&E staining based analysis; format: functional, organism-based; conditions: time 3.0 day
How it was run: (§2)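 In male BALB/c mice (3–4 weeks), MHV-A59 was given intranasally (30 μL, TCID50 = 10−7.125/100 μL). Oral dosing once daily in a Cremophor EL/PBS/DMSO vehicle began at 1 hpi and lasted four days. At 3 dpi, lungs and livers from 4 mice per group were fixed in zinc formalin and paraffin-embedded. Sections of about 4 μm were stained with H&E and examined at 200× and 400×.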

[4] = tested on: Murine hepatitis virus; assay: Antiviral activity against murine hepatitis virus-A59 infected in BALB/c mouse assessed as remission of hepatocyte necrosis at 200 mg/kg, po administered once daily one hour post infection and measured after 3 days by H&E staining based analysis; format: functional, organism-based; conditions: time 3.0 day; how it was run: as §2
[5] = Drug distribution in BALB/c mouse kidney assessed as hydrolyzed GS-441524 metabolite at 200 mg/kg, po administered as single dose and measured after 1 hrs by LC-MS/MS analysis; format: ADME, organism-based; conditions: in vivo
[6] = tested on: Murine hepatitis virus; assay: Antiviral activity against murine hepatitis virus-A59 infected in po dosed BALB/c mouse assessed as inhibition of viral replication in liver administered once daily one hour post infection and measured after 3 days by qRT-PCR analysis; format: functional, organism-based; conditions: dose 10-200 mg/kg, time 3.0 day
How it was run: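 SPF male BALB/c mice aged 3–4 weeks were put under isoflurane and inoculated intranasally with 30 μL MHV-A59 (TCID50 = 10−7.125/100 μL) in PBS. Oral dosing once daily in 15% Cremophor EL/82.5% PBS/2.5% DMSO started at 1 hpi and ran for four days; groups had 12 mice. At 3 dpi, 4 mice per group were killed and lung and liver M-gene copies measured by qRT-PCR.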

[7] = tested on: Murine hepatitis virus; assay: Antiviral activity against murine hepatitis virus-A59 infected in BALB/c mouse assessed as reduction in CXCL10 production in lungs at 200 mg/kg, po administered once daily one hour post infection and measured after 3 days by ELISA analysis; format: functional, organism-based; conditions: time 3.0 day; how it was run: as §1
[8] = Drug distribution in BALB/c mouse plasma assessed as hydrolyzed ibuprofen metabolite at 200 mg/kg, po administered as single dose and measured after 1 hrs by LC-MS/MS analysis; format: ADME, organism-based; conditions: in vivo
[9] = Toxicity in BALB/c mouse infected with murine hepatitis virus-A59 assessed as effect on survival at 50 to 200 mg/kg, po administered once daily one hour post infection and measured after 23 days; conditions: in vivo, 552 h
[10] = tested on: Murine hepatitis virus; assay: Antiviral activity against murine hepatitis virus-A59 infected in BALB/c mouse assessed as alleviation of necrotic debris in lungs at 200 mg/kg, po administered once daily one hour post infection and measured after 3 days by H&E staining based analysis; format: functional, organism-based; conditions: time 3.0 day; how it was run: as §2
[11] = tested on: Murine hepatitis virus; assay: Antiviral activity against murine hepatitis virus-A59 infected in BALB/c mouse assessed as reduction in mortality at 10 to 200 mg/kg, po administered once daily one hour post infection and measured after 23 days; format: functional, organism-based; conditions: dose 10-200 mg/kg, time 23.0 day
How it was run: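 After intranasal MHV-A59 inoculation (30 μL, TCID50 = 10−7.125/100 μL), 3–4-week-old male BALB/c mice received oral drug or vehicle once daily from 1 hpi for four days, 12 per group. The remaining mice were monitored daily for body weight, clinical signs and death until 23 dpi; survival curves were plotted.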

[12] = tested on: Murine hepatitis virus; assay: Antiviral activity against murine hepatitis virus-A59 infected in BALB/c mouse assessed as alleviation of thickened alveolar septa in lungs at 200 mg/kg, po administered once daily one hour post infection and measured after 3 days by H&E staining based analysis; format: functional, organism-based; conditions: time 3.0 day; how it was run: as §2
[13] = Drug distribution in BALB/c mouse lung assessed as hydrolyzed ibuprofen metabolite at 200 mg/kg, po administered as single dose and measured after 1 hrs by LC-MS/MS analysis; format: ADME, organism-based; conditions: in vivo
[14] = Drug distribution in BALB/c mouse plasma assessed as hydrolyzed GS-441524 metabolite at 200 mg/kg, po administered as single dose and measured after 1 hrs by LC-MS/MS analysis; format: ADME, organism-based; conditions: in vivo
[15] = tested on: Murine hepatitis virus; assay: Antiviral activity against murine hepatitis virus-A59 infected in BALB/c mouse assessed as survival rate at 10 mg/kg, po administered once daily one hour post infection and measured after 23 days relative to control; format: functional; conditions: Murine coronavirus, A59, 552 h, time 23 day
How it was run: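 Male SPF BALB/c mice (3–4 weeks) were anaesthetised with isoflurane and given 30 μL MHV-A59 intranasally (TCID50 = 10−7.125/100 μL) in PBS. Oral dosing once daily in 15% Cremophor EL/82.5% PBS/2.5% DMSO began at 1 hpi and ran for four days, at 10, 50 or 200 mg/kg. There were 12 mice per group, with 4 culled at 3 dpi. Body weight, clinical signs and death were recorded daily to 23 days.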

[16] = Drug distribution in BALB/c mouse liver assessed as hydrolyzed GS-441524 metabolite at 200 mg/kg, po administered as single dose and measured after 1 hrs by LC-MS/MS analysis; format: ADME, organism-based; conditions: in vivo
[17] = tested on: Transmissible gastroenteritis virus; assay: Antiviral activity against Transmissible gastroenteritis virus infected in ST cells assessed as reduction in viral copy pre-infected with cells for 1 hrs followed by compound addition and measured after 48 hrs by RT-qPCR analysis; format: functional, organism-based; conditions: Alphacoronavirus 1, ST
How it was run: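 CRFK cells (CCoV, FIPV) or ST cells (TGEV) were grown in DMEM with 10% FBS at 37 °C, 5% CO2. At 80% confluence they were washed in serum-free medium and infected at MOI 0.01 for 1 h at 37 °C. Compounds were then added at 0.1–100 μmol/L, with DMSO as blank. After 48 h, cells and supernatants were analysed by qRT-PCR. Inhibition came from viral copy number, and EC50 from curve fitting.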

CC(C)Cc1ccc(C(C)C(=O)OC[C@H]2O[C@@](C#N)(c3ccc4c(N)ncnn34)[C@H](O)[C@@H]2O)cc1 (some centres not stated)
Activity [1]: Active
Activity [2]: Active
Activity [3]: Active
Activity [4]: Active
Drug uptake [5]: Active
Activity [6]: Dose-Dependent Effect
Activity [7]: Active
Drug uptake [8]: Active
Activity [9]: Toxic
Activity [10]: Active
Activity [11]: Active
Activity [12]: Active
Drug uptake [13]: Active
Drug uptake [14]: Active
survival at 10 mg/kg [15]: 100%
Drug uptake [16]: Active
EC50 [17]: 3.78 µM
